pKd: −log10 of the molar value. Calls of active or inactive are those of the source. No cut-off for these calls is given here.
What was measured:
[1] = target: Protein-S-isoprenylcysteine O-methyltransferase (Homo sapiens) (UniProt O60725); assay: Inhibition of recombinant human ICMT expressed in Sf9 insect cell membranes at 50 uM using biotin-farnesyl-L-cysteine as substrate preincubated for 15 mins followed by substrate addition and measured after 30 mins by scintillation counting analysis relative to control
[2] = target: T1, Protein farnesyltransferase (Homo sapiens) (UniProt P49354+P49356); assay: Inhibition of FTase in human PC3 cells assessed as reduction in HDJ2 farnesylation at 10 uM measured after 24 hrs by Western blot analysis; format: cell-based
[3] = species on record: Homo sapiens; assay: Inhibition of GGTase in human PC3 cells assessed as reduction in Rap1A geranylgeranylation at 10 uM measured after 24 hrs by Western blot analysis; format: cell-based
[4] = target: Albumin (Homo sapiens, UniProt P02768); assay: Binding affinity to human serum albumin; format: ADME; conditions: for fraction unbound: human, human serum albumin, read-out: PB (converted)
[5] = Permeability of the compound; format: ADME
How it was run: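 Parallel artificial membrane assay, expressed as percentage of compound passing through the membrane. Mean±SEM of at least two independent experiments in duplicate.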

[6] = target: T1, Protein farnesyltransferase (Homo sapiens); conditions: 1 uM
[7] = species on record: Homo sapiens; assay: Inhibition of GGTase in human PC3 cells assessed as reduction in Rap1A geranylgeranylation at 1 uM measured after 24 hrs by Western blot analysis; format: cell-based
[8] = […] at 25 mg/kg, ip measured up to 6 hrs by LC-MS/MS analysis; format: ADME, organism-based; conditions: NSG, mouse, plasma
[9] = Drug level in NSG mouse plasma at 25 mg/kg, ip measured after 1 hr by LC-MS/MS analysis; format: ADME, organism-based
How it was run: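 8-week female mice received a single 25 mg/kg ip dose. Blood was taken by cardiac puncture at set time points (n=3 per point), clotted 30 min at rt and centrifuged. Serum was extracted with cold acetonitrile, filtered, and analysed by LC-MS/MS on a C18 column using positive ESI and MRM transition 423.50 > 289.05.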

[10] = target: Tyrosine-protein kinase Fyn (Homo sapiens) (UniProt P06241); assay: Effect on GFP-fused Fyn (unknown origin) transfected in human AD293 cells assessed as induction of Fyn mislocalization at 5 uM by laser confocal microscopic analysis; format: cell-based
[11] = target: T2, CAAX prenyl protease 2 (Homo sapiens, UniProt Q9Y256); assay: Inhibition of Rce1 in human PC3 cells at 10 uM using KSKTKC(f)VI as substrate measured after 24 hrs by LC-MS/MS analysis; format: cell-based
T2 sequence (Q9Y256 whole entry): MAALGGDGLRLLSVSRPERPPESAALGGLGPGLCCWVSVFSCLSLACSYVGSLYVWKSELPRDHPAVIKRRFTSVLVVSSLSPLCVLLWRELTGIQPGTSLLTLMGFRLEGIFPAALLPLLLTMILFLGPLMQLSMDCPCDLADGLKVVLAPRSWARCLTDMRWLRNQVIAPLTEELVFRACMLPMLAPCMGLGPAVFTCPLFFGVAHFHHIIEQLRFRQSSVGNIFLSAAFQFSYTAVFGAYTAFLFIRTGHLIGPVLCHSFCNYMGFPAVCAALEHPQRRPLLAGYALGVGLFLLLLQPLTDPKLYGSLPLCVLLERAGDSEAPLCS
How it was run: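 PC-3 cells were incubated ±10 μM compound for 24 h and homogenised in 100 mM HEPES pH 7.5, 5 mM MgCl2, 0.5% NP-40. Homogenate, 0.2 mg, was reacted with 250 μM KSKTKC(f)VI for 60 min at 37 °C. Reactions were stopped with ice-cold acetonitrile, and the M+2/2 ion was followed by HPLC-MS/MS.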

[12] = Drug level in NSG mouse plasma xenografted with human HL60 cells at 25 mg/kg, ip administered 5 days a week followed by 2 days interval for 15 days measured 2 hrs post-last dose by LC-MS/MS analysis; format: ADME, organism-based
[13] = test system: HuP-T4; assay: Induction of apoptosis in human HUPT4 cells assessed as increase in sub-G0/G1 population at 50 uM measured after 24 hrs by propidium iodide staining based flow cytometry; format: functional, cell-based
[14] = target: Protein-S-isoprenylcysteine O-methyltransferase (Homo sapiens) (UniProt O60725); assay: Inhibition of ICMT in human PC3 cells assessed as induction of mislocalization of endogenous Ras at 5 uM preincubated for 48 hrs followed by compound washout and subsequent compound addition measured after 72 hrs by Hoechst 33258 staining-based confocal microscopic analysis; format: cell-based
How it was run: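 PC3 cells were seeded at 2×10^4 on poly-D-lysine coverslips for 24 h in RPMI with 10% FBS. They were treated with compound or DMSO for 120 h, with medium and compound renewed at 48 h. Cells were fixed in 4% PFA, permeabilised with Triton X-100, and stained with anti-Ras and a fluorescent secondary, with Hoechst for nuclei. Imaging used a 60X confocal objective, and membrane Ras signal was quantified.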

[15] = target: Protein-S-isoprenylcysteine O-methyltransferase (Homo sapiens) (UniProt O60725); assay: Inhibition of ICMT in human AD293 cells transfected GFP-fused H-Ras assessed as induction of H-Ras mislocalization at 5 uM by laser scanning confocal microscopic analysis; format: cell-based
How it was run: (§1)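 AD-293 cells were transiently transfected with GFP fusion plasmids of H-Ras, K-Ras4A, K-Ras4B or N-Ras. They were treated overnight with 5 μM compound or DMSO, then imaged live by laser scanning confocal microscopy. Three independent transfections were performed in triplicate.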

[16] = target: Protein-S-isoprenylcysteine O-methyltransferase (Homo sapiens) (UniProt O60725); assay: Inhibition of ICMT in human AD293 cells transfected GFP-fused K-Ras4A assessed as induction of K-Ras4A mislocalization at 5 uM by laser scanning confocal microscopic analysis; format: cell-based; how it was run: as §1
[17] = test system: PC-3; assay: Induction of autophagy in human PC3 cells assessed as increase in LC3 expression at 25 uM measured after 24 hrs by Western blot analysis; format: functional, cell-based
[18] = test system: PC-3; assay: Induction of apoptosis in human PC3 cells assessed as increase in caspase 3 activity at 25 uM; format: functional, cell-based
[19] = test system: MIA PaCa-2; assay: Induction of apoptosis in human MIAPaCa2 cells assessed as increase in sub-G0/G1 population at 50 uM measured after 24 hrs by propidium iodide staining based flow cytometry; format: functional, cell-based
[20] = test system: PK9; assay: Induction of apoptosis in human PK9 cells assessed as increase in sub-G0/G1 population at 50 uM measured after 24 hrs by propidium iodide staining based flow cytometry; format: functional, cell-based
[21] = test system: PC-3; assay: Induction of apoptosis in human PC3 cells assessed as increase in cleaved PARP expression at 25 uM measured after 24 hrs by Western blot analysis; format: functional, cell-based
[22] = test system: PANC-1; assay: Induction of apoptosis in human PANC1 cells assessed as increase in sub-G0/G1 population at 50 uM measured after 24 hrs by propidium iodide staining based flow cytometry; format: functional, cell-based
[23] = target: Protein-S-isoprenylcysteine O-methyltransferase (Homo sapiens) (UniProt O60725); assay: Inhibition of ICMT in human AD293 cells transfected GFP-fused K-Ras4B assessed as induction of K-Ras4B mislocalization at 5 uM by laser scanning confocal microscopic analysis; format: cell-based; how it was run: as §1
[24] = target: Protein-S-isoprenylcysteine O-methyltransferase (Homo sapiens) (UniProt O60725); assay: Inhibition of ICMT in human AD293 cells transfected GFP-fused N-Ras assessed as induction of N-Ras mislocalization at 5 uM by laser scanning confocal microscopic analysis; format: cell-based; how it was run: as §1
[25] = test system: Capan-2; assay: Induction of apoptosis in human Capan2 cells assessed as increase in sub-G0/G1 population at 50 uM measured after 24 hrs by propidium iodide staining based flow cytometry; format: functional, cell-based

Sequence of Protein-S-isoprenylcysteine O-methyltransferase (Homo sapiens) (O60725 whole entry, the tested form may be a part): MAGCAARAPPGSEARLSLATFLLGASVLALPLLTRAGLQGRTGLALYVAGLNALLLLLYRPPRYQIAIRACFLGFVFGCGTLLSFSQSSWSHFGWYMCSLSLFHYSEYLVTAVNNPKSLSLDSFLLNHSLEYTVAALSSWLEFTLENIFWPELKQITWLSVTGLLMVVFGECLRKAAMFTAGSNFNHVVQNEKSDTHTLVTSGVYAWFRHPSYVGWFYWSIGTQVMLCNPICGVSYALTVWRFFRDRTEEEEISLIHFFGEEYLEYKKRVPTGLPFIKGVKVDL
Sequence of Albumin (P02768 whole entry): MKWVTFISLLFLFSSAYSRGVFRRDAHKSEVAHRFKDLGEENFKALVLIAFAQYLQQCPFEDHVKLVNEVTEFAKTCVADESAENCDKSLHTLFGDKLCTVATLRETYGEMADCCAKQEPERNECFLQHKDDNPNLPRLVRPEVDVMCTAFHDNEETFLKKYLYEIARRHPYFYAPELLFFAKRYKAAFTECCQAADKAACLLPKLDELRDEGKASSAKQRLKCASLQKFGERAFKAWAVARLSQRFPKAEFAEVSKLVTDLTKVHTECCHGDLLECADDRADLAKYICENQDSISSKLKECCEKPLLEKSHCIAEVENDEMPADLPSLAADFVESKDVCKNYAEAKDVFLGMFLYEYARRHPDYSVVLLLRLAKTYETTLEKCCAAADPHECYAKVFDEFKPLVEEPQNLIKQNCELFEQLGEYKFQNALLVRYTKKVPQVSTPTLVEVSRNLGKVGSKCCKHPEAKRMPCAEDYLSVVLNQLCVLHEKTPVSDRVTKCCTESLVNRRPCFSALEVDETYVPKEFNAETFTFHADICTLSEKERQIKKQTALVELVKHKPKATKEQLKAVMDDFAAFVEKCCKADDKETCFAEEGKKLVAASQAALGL
Sequence of Tyrosine-protein kinase Fyn (Homo sapiens) (P06241 2-537 limits assumed): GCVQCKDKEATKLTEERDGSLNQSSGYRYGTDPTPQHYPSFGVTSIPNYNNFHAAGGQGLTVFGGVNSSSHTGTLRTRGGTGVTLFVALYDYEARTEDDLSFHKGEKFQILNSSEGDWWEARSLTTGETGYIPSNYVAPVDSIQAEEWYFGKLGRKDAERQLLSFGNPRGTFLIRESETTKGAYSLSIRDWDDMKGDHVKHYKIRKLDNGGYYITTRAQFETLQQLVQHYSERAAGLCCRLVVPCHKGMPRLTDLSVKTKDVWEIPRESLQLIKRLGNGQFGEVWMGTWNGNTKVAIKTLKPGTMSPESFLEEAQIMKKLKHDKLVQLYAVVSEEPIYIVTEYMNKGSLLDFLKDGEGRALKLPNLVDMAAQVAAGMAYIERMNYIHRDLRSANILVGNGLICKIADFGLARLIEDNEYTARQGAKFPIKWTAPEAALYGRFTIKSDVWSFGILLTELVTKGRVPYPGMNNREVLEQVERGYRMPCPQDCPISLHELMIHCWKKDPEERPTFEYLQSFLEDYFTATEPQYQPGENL

CCCCCCCCN(CCC(=O)Nc1ccccc1)CCS(=O)(=O)N(C)c1ccccc1
inhibition [1]: 10%

COC(=O)[C@H](CC(C)C)NC(=O)c1ccc(NC[C@@H](N)CS)cc1-c1cccc2ccccc12
inhibition [2]: inactive
inhibition [3]: Active

CCCCCCCCN(CCC(=O)Nc1ccccc1)CCC(=O)Nc1ccc(F)cc1
pKd [4]: 5.11
fraction unbound [4]: 0.013
permeability [5]: 54%

NC(=O)N1CCC(CC(=O)N2CCC([C@H]3c4ncc(Br)cc4CCc4cc(Cl)cc(Br)c43)CC2)CC1
inhibition [6]: Active
inhibition [7]: inactive

CCCCCCCCN(CCC(=O)Nc1ccccc1)CCS(=O)(=O)Nc1ccccc1
inhibition [1]: 22%

CCOCCOCCN(CCC(=O)Nc1ccccc1)CCC(=O)Nc1ccccc1
inhibition [1]: 15%

CCCCCCCCN(CCS(=O)(=O)Nc1ccccc1)CCS(=O)(=O)Nc1ccccc1
inhibition [1]: 34%

CCCCCCCCN(CCC(=O)Nc1ccccc1)CCC(=O)NC1CCCCC1
pKd [4]: 5.52
fraction unbound [4]: 0.005
permeability [5]: 50%

CCCCCCCCN(CCS(=O)(=O)N(C)c1ccccc1)CCS(=O)(=O)N(C)c1ccccc1
inhibition [1]: 12%

CCCCCCCCN(CCC(=O)Nc1ccccc1)CCC(=O)Nc1ccccc1
inhibition [2]: inactive
pKd [4]: 4.55
fraction unbound [4]: 0.046
permeability [5]: 68%
concentration at 6 h [8]: 480 nM
concentration at 1 h [9]: 1700 nM
Activity [10]: inactive
inhibition (INH) [11]: Not Active
concentration at 2 h [12]: 736 nM

CCCCCCCCn1cc(CC(N)=O)c2cc(-c3cccc(C)c3)ccc21
Activity [13]: Active
inhibition [14]: Active
inhibition [15]: Active
inhibition [16]: Active
Activity [17]: Active
Activity [18]: Active
Activity [19]: Active
Activity [20]: Active
Activity [21]: Active
Activity [22]: Active
Activity [10]: inactive
inhibition [23]: Active
inhibition [24]: Active
Activity [25]: Active

Source: ChEMBL document CHEMBL4359814, “A Potent Isoprenylcysteine Carboxylmethyltransferase (ICMT) Inhibitor Improves Survival in Ras-Driven Acute Myeloid Leukemia” (J Med Chem, 2019)
